Only some compounds are listed: those with a hit (about 12% of all), similar ones and a draw of the others.
Dynein cargo inh = dynein cargo transport inhibition; 3617.4 mouse cells, GR-EGFP nuclear translocation imaging; test concentration mostly 20 µM; stimulated with dexamethasone, 1 µM; hits give low values; 0.47% of 220,000 active; z-score, hits read low; AID 1381;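 active = plate z-score of nuclear minus cytoplasmic receptor signal below a set negative limit, without overly bright fluorescence or cell loss, cut at about -3.5 in these data, passing the limit was not always enough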;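 note: z-score of nuclear minus cytoplasmic ring GR-EGFP intensity difference per well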
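medium = tetracycline-free induction medium containing charcoal-stripped FBS | probe or stimulus = dexamethasone, 1.0 µM final | timing = 48 h induction, then 1 h compound, then 30 min agonist, 37 °C | detection = automated 10x imaging of fixed Hoechst-stained cells | read-out basis = nuclear versus cytoplasmic GR-EGFP signal, averaged per well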
b-catenin transl = alters nuclear translocation of beta-catenin in HeLa cells. immunofluorescence imaging. 0.3% of 190,000 active. nuclear translocation activity, % at 5 µM;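 active = nuclear translocation activity above 50% at 5 µM, with a well cell count of 50 or more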;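 note: per-cell ratio of nuclear to cytoplasmic median beta-catenin stain intensity; plate controls were DMSO negative control for no effect and GSK-3 inhibitor IX positive control for full effect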
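System: Human HeLa cells, endogenous beta-catenin | Compound dosing: 5 µM primary, 0.02–20 µM confirmation | Timing: 24 h compound exposure at 37°C, 5% CO2 | Measured by: Fluorescence imaging of beta-catenin antibody stain plus DAPI | Read-out basis: % activation of per-cell nuclear versus cytoplasmic median beta-catenin signal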
Lmaj promast = reduces viability of Leishmania major promastigotes. inhibition, % at 10 µM. 9% of 200,000 active. resazurin fluorescence viability; in the data active = inhibition above about 50%;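 note: promastigotes grown with compound for 44 hours at 28 °C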
CHOP inh = inhibitors of CHOP induction in ER stress response. CHO-K1 CHOP-promoter luciferase, tunicamycin-induced, 15-18 h. AID 2732. 3.8% of 220,000 active. inhibition, % at 10 µM;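 active = compounds that reduced the stress-induced luciferase reporter signal by more than about 70% of percent inhibition, limit read from the data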;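 note: 0% = tunicamycin plus vehicle and 100% = wells without tunicamycin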
Autophagy mod = modulators of autophagy; 0.98% of 190,000 active; calls only at 10 µM (by protocol); MEF GFP-LC3 puncta imaging; test concentration mostly 10 µM;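 active = percentage of spot-positive cells more than 3 SD above its plate mean, without a fluorescence outlier flag or 80% toxicity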;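 note: spot-positive cell cutoff set from DMSO-treated cells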
MT stabilizer = microtubule stabilizers in HeLa cells; HeLa tubulin immunostaining HCS, 24 h; share of cells brighter than vehicle mean+2SD; % tubulin-high responders, % at 10 µM; 0.83% of 200,000 active; AID 2205;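 active = plate Z-score above 3 for both tubulin-high and condensed-nucleus cell shares, with cell loss under 80%, at 10 µM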;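 note: anti alpha tubulin signal scored within the nucleus-defined area of each cell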
Active calls of the source: *.

For COc1ccc(Cl)cc1C(=O)NCCN(C)C the results were Dynein cargo inh -1.3, Lmaj promast -6, CHOP inh 14, Autophagy mod inactive and MT stabilizer 2.
For COc1ccc(C(=O)CSc2n[nH]c(-c3ccncc3)n2)cc1[N+](=O)[O-] the results were Dynein cargo inh -0.37, Lmaj promast 56*, CHOP inh -8, Autophagy mod inactive and MT stabilizer 3.
For CCCCc1ccc(NC(=S)N2CCCC(C)C2)cc1 (centres undefined) the results were Dynein cargo inh -0.1, b-catenin transl -4, Lmaj promast 30, CHOP inh 4, Autophagy mod inactive and MT stabilizer 2.
For O=C(NC1CC1)C1=C[C@@H](c2csc3ccccc23)C[C@@H](OCCCCO)O1 the results were Dynein cargo inh -0.3, b-catenin transl 0 and CHOP inh -10.
For NCCCC[C@H](N)c1nnc([C@H](CCC(=O)O)NC(=O)C2CCNCC2)o1 the results were Dynein cargo inh -0.95, b-catenin transl 0, Lmaj promast -6, CHOP inh 19, Autophagy mod inactive and MT stabilizer 4.
O=C1CCCC/C1=C\Nc1ccc(S(=O)(=O)Nc2cnc3ccccc3n2)cc1 was read as Dynein cargo inh 1, b-catenin transl -2 and CHOP inh 8.
Screening Cc1ccc(NC(=O)CC2=NC(=O)C(CC(=O)Nc3ccccc3C)S2)cc1 (centres undefined) returned Dynein cargo inh 1.6, b-catenin transl 2, Lmaj promast -1, CHOP inh 9, Autophagy mod inactive and MT stabilizer 3.
CC(C)[C@@H]1CC[C@@H](C)c2c(-c3ccccc3)n[nH]c21 was read as Dynein cargo inh 1.3, b-catenin transl 2, Lmaj promast 18, CHOP inh 92*, Autophagy mod inactive and MT stabilizer 4.
CCN(CC)CC(O)Cn1c2ccccc2c2ccccc21 (centres undefined) was read as Dynein cargo inh 2.8, b-catenin transl -6, Lmaj promast 16, CHOP inh -17, Autophagy mod inactive and MT stabilizer 9.
`NC(=O)C1(N2CCCCC2)CCN(CC(=O)Nc2ccccc2Sc2ccccc2)CC1` gave Dynein cargo inh 1.1, b-catenin transl -1, Lmaj promast -2, CHOP inh -28, Autophagy mod inactive and MT stabilizer 2.
Screening O=C(CSc1ccc2ccccc2c1)N1CCN(c2ccc(O)cc2)CC1 returned Dynein cargo inh -0.57, b-catenin transl 3 and CHOP inh 33.
`Cc1ccc2nc(NC(=O)CCNS(=O)(=O)c3cccs3)sc2c1` gave Dynein cargo inh 3.7, b-catenin transl -3, Lmaj promast 49, CHOP inh 73*, Autophagy mod inactive and MT stabilizer 3.
For CC1=CC(C)(C)N2C(=O)C(=O)c3cc(OC(=O)c4ccco4)cc1c32 the results were Dynein cargo inh 0.75, b-catenin transl 0, Lmaj promast 37, CHOP inh -2, Autophagy mod inactive and MT stabilizer 11.
For CSc1ccccc1C(=O)C1CCCN(S(=O)(=O)N(C)C)C1 (centres undefined) the results were Dynein cargo inh 2.2, b-catenin transl -2, Lmaj promast 89*, CHOP inh -30, Autophagy mod inactive and MT stabilizer 2.
CC1(C)Oc2ccccc2OC1(O)c1ccc2ccccc2n1 (centres undefined) was read as Dynein cargo inh 0.66, b-catenin transl 3, Lmaj promast 2, CHOP inh 5, Autophagy mod inactive and MT stabilizer 2.
Screening O=C(NC(=S)Nc1ccccc1O)c1ccccc1Cl returned Dynein cargo inh 0.19, b-catenin transl 2, Lmaj promast 13, CHOP inh -20, Autophagy mod inactive and MT stabilizer 5.
For CCOc1ccc(NC(=S)NNC(=O)c2ccc(Br)cc2)cc1 the results were Dynein cargo inh -1.2, b-catenin transl -5, Lmaj promast 6, CHOP inh -4, Autophagy mod inactive and MT stabilizer 2.
For O=C(c1ccccc1F)N1CCN(CC2CC3C=CC2C3)CC1 (centres undefined) the results were Dynein cargo inh -0.32, b-catenin transl -6, Lmaj promast 59*, CHOP inh -3, Autophagy mod inactive and MT stabilizer 2.
CC(Oc1ccccc1Cl)C(=O)N1CCOCC1 (centres undefined) was read as Dynein cargo inh -0.47, b-catenin transl 3, Lmaj promast -1, CHOP inh 10, Autophagy mod inactive and MT stabilizer 3.
CCOc1ccc2[nH]c(=O)c(CN(Cc3cccs3)Cc3nnnn3C(C)(C)C)cc2c1 was read as Dynein cargo inh 1.2, b-catenin transl -4, Lmaj promast 73*, CHOP inh 96*, Autophagy mod inactive and MT stabilizer 33*.
Screening CCOc1ccc(OCCOCCNCCOC)cc1 returned Dynein cargo inh -1, b-catenin transl 1, Lmaj promast 70*, CHOP inh 17, Autophagy mod inactive and MT stabilizer 2.
C#CCn1c(=NC(=O)c2ccc(Cl)s2)sc2cccc(OC)c21 was read as Dynein cargo inh -0.18, b-catenin transl -1, Lmaj promast 2, CHOP inh 79*, Autophagy mod inactive and MT stabilizer 5.
CCOC(=O)CSc1nnc(NC(=O)c2cc([N+](=O)[O-])cc([N+](=O)[O-])c2)s1 was read as Dynein cargo inh 0.99, b-catenin transl -1, Lmaj promast 82*, CHOP inh 25, Autophagy mod inactive and MT stabilizer 2.
Cc1ccc(S(=O)(=O)NCCC(c2ccc(F)cc2)c2ccco2)cc1 (centres undefined) was read as Dynein cargo inh -0.15, b-catenin transl -1, Lmaj promast 56*, CHOP inh 47, Autophagy mod inactive and MT stabilizer 1.
Cc1ccc(S(=O)(=O)c2c(C)nn(C(C)(C)C)c2OC(=O)c2cccs2)cc1 was read as Dynein cargo inh 0.32, b-catenin transl -1, Lmaj promast 39, CHOP inh 72*, Autophagy mod inactive and MT stabilizer 4.
`COC(=O)/C=c1/s/c(=C(/C#N)C(=O)N2CCOCC2)n(-c2ccccc2)c1=O` gave Dynein cargo inh -0.77, b-catenin transl -4, Lmaj promast -2, CHOP inh -9, Autophagy mod inactive and MT stabilizer 1.
`CCOc1ccc(CNC(=O)c2ccc(Sc3ccc(C)cc3)c(NC(C)=O)c2)cc1` gave Dynein cargo inh 2.1, b-catenin transl -3, Lmaj promast 94*, CHOP inh 44, Autophagy mod inactive and MT stabilizer 3.
